Sampled rows, rich in hits. Any-hit rate of the full collection: about 2%.
dFosB act – activators of mouse delta FosB homodimer. activation, % at 25 µM. actives 0.99% (n = 340,000). P13346. purified delta FosB, TAMRA-CDK5 oligo fluorescence polarization; percent of positive-control signal above neutral wells;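 active = mean activation above about 17%, with every replicate also reaching it, limit read from the data, passing the limit was not always enough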
S100A4 MyoIIA – inhibitors of human S100A4 binding to myosin IIA peptide; S100A4/TAMRA-MyoIIA peptide fluorescence polarization; inhibition, % at 10.7 µM; P26447; actives 0.14% (n = 360,000);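 active = mean inhibition of at least 70% across replicates, with every replicate also reaching that level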
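System – human S100A4 monomer protein, biochemical binding assay · Buffer or medium – Calcium-containing HEPES buffer, pH 7.2 · Timing – 5 min between mix addition and reading · Also added – TAMRA-labelled myosin IIA heavy-chain peptide probe, 5 nM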
Statin myotox sup – suppression of simvastatin myotoxicity | C2C12 myotubes + simvastatin, ATP luminescence, 48 h; scaled: DMSO 0, geranylgeraniol control 100 | rescue of ATP level, % at 7.49 µM | actives 0.78% (n = 330,000);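 active = mean ATP rescue above about 67%, or every replicate alone reaching that limit, limit read from the data, passing the limit was not always enough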;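 note: myotubes were challenged with 10 µM simvastatin during compound exposure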
CAL PDZ FP-1 – CAL PDZ (human) peptide binding inhibition. purified CAL PDZ, TMR-peptide fluorescence polarization, 1 h. inhibition, % at 24.9 µM. actives 0.92% (n = 300,000). AID 602252;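 active = mean inhibition of at least 30% with at least half of replicates also reaching 30%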;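 note: 0% = DMSO neutral control and 100% = excess unlabeled competitor peptide PRC23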
CAL PDZ FP-2 – human CAL PDZ-peptide interaction inhibition; purified CAL PDZ, TMR-peptide fluorescence polarization, 1 h; actives 0.02% (n = 330,000); inhibition, % at 20 µM; Q9HD26;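 active = highest replicate inhibition of at least 40%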;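 note: plate controls were DMSO neutral control wells for no effect and unlabeled competitor peptide control wells for full effect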
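Test system: tagged CAL PDZ domain / Buffer or medium: sodium phosphate/NaCl buffer pH 7.4 with TCEP, IgG, Thesit / Reagent: TMR-labelled reporter peptide T*-PRC34 bound in PDZ groove / Compound dosing: single point, 20 µM / Schedule: 1 h incubation at room temperature before polarization reading / Technique: fluorescence polarization (mP) / Benchmarks: unlabelled peptide, DMSO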
CDK5 p35 inh – inhibitors of human CDK5/p35 kinase. Recombinant CDK5/p35, ADP-Glo luminescence, 60 min. inhibition, % at 10 µM. Q00535+Q15078. actives 0.01% (n = 330,000). AID 488839;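 active = highest replicate inhibition of at least 50% and at least 75% of replicates reaching 50%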;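 note: plate controls were DMSO neutral control for no effect and GW8510 at 10 µM for full effect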
Target sequence (Q00535 whole entry, looked up): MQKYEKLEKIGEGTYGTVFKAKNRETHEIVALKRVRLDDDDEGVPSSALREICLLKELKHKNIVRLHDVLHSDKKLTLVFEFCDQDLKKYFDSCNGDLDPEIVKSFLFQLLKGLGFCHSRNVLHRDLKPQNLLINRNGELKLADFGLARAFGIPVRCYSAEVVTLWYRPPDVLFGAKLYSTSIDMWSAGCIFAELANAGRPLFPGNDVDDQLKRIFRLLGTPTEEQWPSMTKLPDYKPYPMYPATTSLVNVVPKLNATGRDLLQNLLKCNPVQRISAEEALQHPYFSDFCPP
Target sequence (Q15078 whole entry, looked up): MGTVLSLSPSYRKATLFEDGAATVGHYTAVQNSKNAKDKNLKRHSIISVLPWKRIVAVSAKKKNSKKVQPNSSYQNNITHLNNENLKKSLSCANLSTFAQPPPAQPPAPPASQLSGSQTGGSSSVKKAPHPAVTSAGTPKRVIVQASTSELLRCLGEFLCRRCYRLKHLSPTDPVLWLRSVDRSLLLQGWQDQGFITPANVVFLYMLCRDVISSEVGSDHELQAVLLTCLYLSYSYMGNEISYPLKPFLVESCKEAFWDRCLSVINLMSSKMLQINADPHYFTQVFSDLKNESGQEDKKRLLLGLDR
Active calls of the source: *; u = inconclusive; x = no result shown; + = active, no number.

SMILES	dFosB act	S100A4 MyoIIA	Statin myotox sup	CAL PDZ FP-1	CAL PDZ FP-2	CDK5 p35 inh
CC(C)(C)OC(=O)CNC(=O)c1[nH]cnc1C(=O)Nc1ccc(CNC(=O)OC(C)(C)C)cc1	-13	1	12	-3	-1	1
CC(=O)Nc1cccc(C(=O)N/N=C/c2cccnc2)c1	-12	0	-1	-5	0	0
NC(=O)C1CCN(C(=O)CCn2c(=O)oc3ccccc32)CC1	-1	-2	5	-1	1	1
COc1ccc(C#Cc2cnc3c(c2)C(=O)N([C@H](C)CO)C[C@H](C)[C@H](CN(C)Cc2ccccc2)O3)cc1OC	x	-8	u	x	x	x
OC1CCCC1NCc1ccnc2cc(Cl)ccc12 (stereo unspecified)	-2	-1	1	2	-1	2
O=C(c1ccc(Cl)cc1Cl)N1CCOCC1	8	-3	1	0	1	0
Fc1ccc(Cn2cc(C(=S)N3CCOCC3)c3ccccc32)cc1	-7	-1	39	52*	15	-1
COC(=O)c1cc(OC)c(OC)cc1NC(=O)c1ccccc1	2	x	-16	-1	-1	0
O=C(NCCCN1CCC(Cc2ccccc2)CC1)C1CCN(S(=O)(=O)N2CCOCC2)CC1	8	x	90*	-23	-1	1
CCOC(=O)N1CCN(C(=O)c2ccc3c(=O)n(-c4ccc(OC)cc4OC)c(=S)[nH]c3c2)CC1	14	x	11	82*	-3	1
Fc1ccc(-c2nc3ccc(Cl)cn3c2Cc2ccsc2)cc1	x	38	-5	x	x	x
CCc1nnc(NC(=O)Nc2ccc(OC)cc2)s1	-7	x	x	0	0	2
Cc1cccc(C)c1-n1nnnc1C(c1ccnc2ccccc12)N1CCN(C/C=C/c2ccccc2)CC1 (stereo unspecified)	x	2	14	x	x	x
O=S1(=O)CC(N2CCSCC2)CN1Cc1cn(Cc2ccccc2)nn1 (stereo unspecified)	x	-2	x	x	x	x
O=C(CN1C2=NCCCN2c2ccccc21)c1ccc(Br)s1	-7	x	115*	x	-3	1
NNC(=O)c1cccc(Cn2cc(Br)c([N+](=O)[O-])n2)c1	-8	-6	x	1	0	0
C/C(NCc1cccnc1)=C(\C#N)C(=O)NCc1ccccc1	2	x	104*	-1	-1	1
C#CCN1C=CC(=O)[C@@H](OC(=O)Nc2ccccc2Br)[C@H]1c1ccccc1Br	-6	-1	9	-8	0	1
C[C@@H]1CN([C@@H](C)CO)C(=O)c2cc(C#C[C@@H](C)O)cnc2O[C@H]1CN(C)C(=O)Cc1ccncc1	x	87*	2	x	x	x
O=C(CSc1nc2cccnc2n1Cc1ccccc1)NCc1ccco1	-2	x	24	65*	x	-1
Cc1ccc(NC(=O)CC2S/C(=N/N=C3/NC(=O)CS3)NC2=O)cc1 (stereo unspecified)	-2	-8	x	-4	-1	2
C(=N\NCc1ccccc1)/c1ccc2ncccc2c1	x	0	x	x	x	x
O=C(Nc1cccc([N+](=O)[O-])c1)Nc1cccc([N+](=O)[O-])c1	-4	-9	x	2	-1	0
FC(F)(F)c1nc2ccccc2n1CCNc1nc(CN2CCCCC2)cs1	3	-6	63	1	0	1
CCCN(CCC)C(=O)Cn1c(=O)n(CCCCC(=O)NC2CCCC2)c(=O)c2ccccc21	-7	x	97*	-1	0	0
SMILES	dFosB act	S100A4 MyoIIA	Statin myotox sup	CAL PDZ FP-1	CAL PDZ FP-2	CDK5 p35 inh
CN(CC1CCCO1)S(=O)(=O)c1ccc(C(=O)N2CCN(c3ccccc3)CC2)cc1 (stereo unspecified)	-3	4	x	+	0	1
OC(CNc1ccnc2cc(Cl)ccc12)CNC1CCCCC1 (stereo unspecified)	26*	0	-56	-3	-4	1
N#Cc1ccc(NC(=S)NCCN2CCOCC2)cc1	3	-1	0	91*	-1	-1
COc1cccc(NC(=O)c2ccccc2Br)c1	3	1	7	x	-1	-1
Cc1ccc(C(=O)OCC(=O)Nc2ccc3c(c2)OCO3)cc1S(=O)(=O)N1CCOCC1	-5	x	108*	2	0	0
CCCN1[C@@H]2c3ccc(-c4ccccc4F)c(=O)n3C[C@H]1[C@H](CO)[C@H]2C(=O)NCCOC	x	9	14	x	x	x
CCN(CC)C(=O)c1[nH]cnc1C(=O)NCC(=O)OC(C)(C)C	-9	43	93*	-5	0	1
CSc1ccc(CCNS(=O)(=O)c2csc(C(N)=O)c2)cc1	-2	-3	91*	2	-1	-1
COc1cc2c(cc1OC)CN(c1nc(-c3cccnc3)nc3ccccc13)CC2	34*	0	-82	71*	-5	0
CCCc1nc2ccccc2c(=O)n1-c1c(C)n(C)n(-c2ccccc2)c1=O	-1	x	x	0	-1	0
Cc1ccc(NCCN(C)C)c2c(=O)c3cc(O)ccc3sc12	43*	1	x	2	6	1
O=C1c2cccc3c([N+](=O)[O-])ccc(c23)C(=O)N1Cc1cccnc1	1	1	x	37*	1	1
O=C(COC(=O)c1n[nH]c2ccccc12)Nc1ccc([N+](=O)[O-])cc1	14	x	x	-1	-3	-1
OCC1(CCOc2ccccc2)CCN(CCCn2cccn2)CC1	-4	-7	x	-5	20	-1
CCOc1cccc2sc(N(CCCN(C)C)C(=O)c3ccc(S(=O)(=O)N(CC)Cc4ccccc4)cc3)nc12	5	1	-4	-2	-2	3
COc1ccc(C(=O)N2CCC(C(=O)Nc3ccc4c(c3)OCCO4)CC2)cc1	-6	x	86*	1	-1	0
COc1cc(OC)cc(C(=O)NCC(=O)NC(C)CCc2ccccc2)c1 (stereo unspecified)	-4	-3	-9	0	-1	0
CSc1cccc(NC(=S)N2CCC(c3ccccc3)C2)c1 (stereo unspecified)	-4	-6	-5	2	-1	1
O=C(NCCSc1ccccn1)c1ccc(Cl)cc1Cl	4	-13	-2	33*	11	0
O=C(CCc1ccccc1Cl)N1CCN(S(=O)(=O)c2ccccc2)CC1	-2	0	-11	-4	0	-1
O=C(OCc1csc(-c2ccccc2)n1)C1=NN(c2ccccc2)C(=O)CC1	-10	-2	4	31*	0	1
O=C(Nc1ccccc1N1CCOCC1)c1cccnc1	5	-15	1	85*	10	0
COc1ccc2oc(=O)c(C(=O)Nc3ccccc3O)cc2c1	7	-12	4	78*	18	-1
